Screening data deposited in PubChem BioAssay by Broad Institute.
CASP6 VEID inh = inhibitors of human caspase-6. P55212. purified caspase-6, Z-VEID-R110 cleavage fluorescence. inhibition, % at 12.5 µM. 350,000 compounds, 0.53% hits. AID 686996;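 active = mean inhibition across replicates at least about 35%, with every replicate also reaching that limit, limit read from the data; inconclusive = only one of the two criteria met; inactive = neither criterion met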
Target sequence (P55212 24-179 limits assumed): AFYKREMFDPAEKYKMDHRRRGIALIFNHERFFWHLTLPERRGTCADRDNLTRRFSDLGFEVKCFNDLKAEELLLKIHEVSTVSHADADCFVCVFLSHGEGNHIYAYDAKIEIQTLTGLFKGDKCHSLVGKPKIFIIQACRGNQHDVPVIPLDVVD
Target sequence (P55212 194-293 limits assumed): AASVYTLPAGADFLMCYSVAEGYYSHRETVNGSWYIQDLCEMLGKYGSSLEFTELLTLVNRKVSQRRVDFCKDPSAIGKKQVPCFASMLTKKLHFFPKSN
FN deposition inh = fibronectin deposition inhibition. AH1F fibroblasts, Alexa488-fibronectin deposition fluorescence, overnight. inhibition, % at 12.6 µM. 350,000 compounds, 0.086% hits. AID 743247;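 active = mean inhibition across replicates of 30% or more, regardless of how many single replicates reach that level; inconclusive = mean under 30% yet at least half of replicates reach 30%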
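Material: AH1F fibroblast monolayer depositing Alexa488-labelled fibronectin into matrix / Amount: 10000 AH1F cells per well / Signal: fluorescence 485/525 nm / Medium: DMEM, 2% serum / Compound: single dose, pinned / Incubation: 1 h cell adhesion before compound, then overnight fibronectin incubation / Reagent: Alexa488-FN, 24 nM final / Read-out: inhibition of fibronectin deposition signal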
Xi reactivation = reactivates the inactive X chromosome in mouse fibroblasts; 360,000 compounds, 0.055% hits; AID 743238; XiGFP mouse fibroblasts, % GFP-positive cells imaging, 3 d; cells co-treated with 5-aza-dC sensitizer; scaled so ellipticine positive control = 100%; activation, % at 7.58 µM;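 active = mean normalized replicate activation at least 10% and every replicate at or above 10%; inconclusive = only one of the two criteria met; inactive = mean below 10% and not all replicates reach 10%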
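Material: XiGFP fibroblasts, SV40-immortalized; Buffer or medium: DMEM containing 5-aza-dC; Compound dosing: single point; Times: 3 days compound exposure.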
DENV2 CPE rescue = inhibitors of DENV2 cytopathic effect; 350,000 compounds, 1.7% hits; CPE inhibition, % at 9.99 µM; AID 651640; DENV2-infected cells, cytopathic effect rescue, plate reader; in the data active = CPE inhibition above about 20%, passing the limit was not always enough; inconclusive = no clear call, values can overlap the other calls; tested in BHK-21 cells
CaV13 FRET inh = Primary screen for inhibitors of IQ motif and Ca2+-dependent inactivation inhibitor domain binding in CACNA1D, Förster resonance energy transfer in living cells, …; inhibition, % at 12.3 µM; HEK cells, CFP/YFP FRET ICDI-IQ, plate reader, 10 min; percent FRET-ratio fall versus neutral wells; 340,000 compounds, 0.098% hits; AID 743397;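 active = mean replicate inhibition of at least 30% and at least 1% of replicates passing that level; inconclusive = only one of the two criteria is met; inactive = neither criterion is met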
Hits are given with their value; n = inactive; u = inconclusive; x = no result shown; + = active, no number. The list is not random: actives were taken first. Their share in the collection is about 2%.

SMILES	CASP6 VEID inh	FN deposition inh	Xi reactivation	DENV2 CPE rescue	CaV13 FRET inh
O=C(NCc1ccccc1)C1=C[C@H](C2CCCCC2)C[C@H](OCc2ccc(CO)cc2)O1	n	n	n	n	n
CN(C)c1ccc(CCc2ccc(N)cc2)cc1	n	n	n	26	n
Cc1noc(C)c1NC(=O)N(C)C[C@@H]1OCCCC[C@H](C)Oc2ccc(NS(=O)(=O)c3c(C)noc3C)cc2C(=O)N([C@@H](C)CO)C[C@H]1C	n	x	n	n	x
CN1C(=O)c2cc(NC(=O)c3ccc(F)cc3)ccc2OC[C@H]2O[C@H](CC(=O)O)CC[C@H]21	n	n	n	35	x
Cc1[nH][nH]c(=O)c1C(c1ccc(-c2cccc(C(=O)O)c2)o1)c1c(C)[nH][nH]c1=O	42	x	n	n	n
COc1ccc(C(C(=O)NCc2ccccc2)n2c(-c3ccncc3)nc3ccccc32)cc1 (stereo not drawn)	n	n	n	22	n
Cc1nn(CCCC(=O)NCCc2ccccc2)c(=O)c2nn(-c3ccccc3)c(C)c12	50.5	n	n	n	n
C[C@H](CO)N1C[C@H](C)[C@H](CN(C)CC2CCCC2)Oc2ncc(-c3cccc(F)c3)cc2C1=O	n	n	n	n	x
Cc1occc1C(=O)Nc1cc(S(=O)(=O)N2CCOCC2)ccc1OC(C)C	n	n	n	n	n
Cc1c(Nc2c3ccccc3nc3ccccc23)c(=O)n(-c2ccccc2)n1C	n	n	n	n	165.0
C[C@@H]1CCCCO[C@H](CN(C)S(=O)(=O)c2ccc(Cl)cc2)[C@H](C)CN([C@H](C)CO)C(=O)c2cc(NC(=O)C3CCCCC3)ccc2O1	n	n	n	n	x
O=C(CSc1nnc(-c2ccncc2)o1)Nc1cccc(F)c1	n	n	n	n	n
COCC(=O)N1[C@@H](CO)[C@H](c2ccc(-c3cccc(OC)c3)cc2)C12CN(C(C)=O)C2	n	x	n	31	x
O=C(CC1NCCN(Cc2ccccc2)C1=O)Nc1ccccc1 (stereo not drawn)	n	n	n	72	n
COc1ccccc1NC(=O)N1CC(=O)N2[C@H](CO)[C@H](c3ccc(-c4ccc(F)cc4)cc3)[C@@H]2C1	n	x	n	n	x
C[C@H](CO)N1C[C@H](C)[C@@H](CN(C)CC2CCCCC2)Oc2ccc(NC(=O)CCC(F)(F)F)cc2CC1=O	n	x	n	n	x
CO[C@H]1CN(C)C(=O)c2ccc(NC(=O)Cc3ccccc3)cc2OC[C@@H](C)N(C)C[C@@H]1C	n	n	n	n	x
NC(=O)c1ccccc1NC(=O)COC(=O)C1(c2ccccc2)CC1	n	n	n	32	n
C[C@@H]1CN([C@@H](C)CO)C(=O)c2cc(NC(=O)CCC(F)(F)F)ccc2O[C@@H](C)CCCCO[C@H]1CN(C)Cc1ccccc1	x	n	n	x	x
COc1cccc(-c2ccc([C@@H]3[C@H]4CN(CC5CC5)CCCCN4[C@H]3CO)cc2)c1	n	x	n	58.4	x
O=C(Nc1cccc(F)c1)c1ccc(S(=O)(=O)N2CCCCC2)cc1	n	n	n	113.8	n
COc1ccc(-c2cc(=O)c3c(OC)c(OC)c(OC)c(OC)c3o2)cc1OC	n	n	n	n	n
O=C(c1cnccn1)N1CC(=O)N2[C@H](CO)[C@H](c3ccc(C#CC4CCCC4)cc3)[C@@H]2C1	n	n	n	n	x
Cc1cc(C(=O)Nc2cccc3c2O[C@@H](CN(C)Cc2ccc(C(=O)O)cc2)[C@@H](C)CN([C@H](C)CO)C3=O)n(C)n1	n	x	n	50.4	x
CC(C)(C)N(Cc1ccccc1)C(=O)COC(=O)C1CCN(c2ccc(C(F)(F)F)cn2)CC1	n	n	n	44	n
SMILES	CASP6 VEID inh	FN deposition inh	Xi reactivation	DENV2 CPE rescue	CaV13 FRET inh
C[C@@H]1CN([C@H](C)CO)C(=O)c2cc(NC(=O)Cn3cnnn3)ccc2O[C@H]1CN(C)C(=O)Nc1cccc2ccccc12	n	x	n	n	x
CC(C)NC(=O)N(C)C[C@H]1Oc2c(cccc2N(C)C)C(=O)N([C@@H](C)CO)C[C@H]1C	n	x	n	22	x
Cc1ccc(NC2=CC(=O)C(=O)c3ccccc32)cc1	x	n	x	x	n
CSc1nnc(C)c(=O)n1COC(=O)c1cc(Cl)ccc1[N+](=O)[O-]	n	n	n	n	n
COc1cccc(C2c3[nH]c4ccccc4c3C[C@H]3C(=O)N(c4ccccc4C(=O)N4CCC(C(=O)O)CC4)C(=O)N23)c1 (stereo partly drawn)	n	x	x	83	x
Cc1cccn2c(=O)c3cc(C(=O)NC(C)c4ccccc4)c(=N)n(CCCn4ccnc4)c3nc12 (stereo not drawn)	n	n	x	n	75
O=C(CSc1nc2ccccc2c(=O)[nH]1)Nc1ccccc1N1CCOCC1	n	x	n	n	n
CN(C)S(=O)(=O)c1ccc(C(=O)Nc2ccccc2[N+](=O)[O-])cc1	n	n	n	n	n
O=C(c1ccncc1)N1CC(=O)N2[C@H](CO)[C@@H](c3ccc(-c4ccccc4F)cc3)[C@H]2C1	n	x	n	n	x
C/C=C/c1cnc2c(c1)C(=O)N([C@@H](C)CO)C[C@H](C)[C@@H](CN(C)C(=O)Nc1ccc(C(F)(F)F)cc1)O2	n	x	n	n	x
CC/C(C)=N\Nc1nc(-c2cc3cc(OC)ccc3oc2=O)cs1	n	n	n	n	+
COc1ccccc1/C=N/NC(=O)c1ccccc1Cl	n	n	n	n	n
C[C@H]1CN([C@@H](C)CO)C(=O)c2cc(-c3cccnc3)cnc2O[C@H]1CN(C)C(=O)C1CCCCC1	x	x	n	x	x
O=C(C1CCCCC1)N1CC(=O)N2[C@H](CO)[C@@H](c3ccc(C#CCc4ccccc4)cc3)[C@H]2C1	n	x	n	n	x
O=C(N/N=C\c1ccc([N+](=O)[O-])o1)c1cncc(Br)c1	39.0	n	n	n	n
N[C@@H](Cc1cc(I)c(O)c(I)c1)C(=O)O	44	n	n	n	n
COc1ccc(C(=O)N2C[C@H]3[C@@H](c4ccccc42)[C@H](CO)N3Cc2ccccc2Cl)cc1	n	n	n	n	x
C[C@H]1CN([C@@H](C)CO)C(=O)c2cc(C3=CCCCC3)cnc2O[C@@H]1CN(C)C(=O)Nc1cccc(F)c1	n	n	n	n	x
O=c1[nH]c2ccccc2nc1/C=C/c1ccc(O)cc1	n	n	n	n	n
CCOC(=O)C1(C)CCN1C(=O)c1cccc(OC)c1 (stereo not drawn)	n	n	n	42.3	n
CC(=O)N(C)C[C@@H]1Oc2c(NC(=O)NC(C)C)cccc2C(=O)N(C)C[C@@H]1C	x	n	n	x	x
C[C@@H]1CN([C@@H](C)CO)C(=O)c2cc(NC(=O)Nc3ccc(C(F)(F)F)cc3)ccc2O[C@@H]1CN(C)S(=O)(=O)c1ccc(F)cc1	n	x	n	n	x
CC(C)(C)OC(=O)NCc1ccc(CNC(=O)c2nc[nH]c2C(=O)N2CCc3ccccc3C2)cc1	n	n	n	59.9	n
C[C@@H]1CN([C@H](C)CO)C(=O)c2cc(NS(=O)(=O)c3ccccc3)ccc2O[C@@H](C)CCCCO[C@@H]1CN(C)C(=O)NC1CCCCC1	n	n	n	75	x
C[C@@H]1CN([C@H](C)CO)C(=O)Cc2cc(NS(=O)(=O)c3ccccc3)ccc2O[C@@H]1CN(C)Cc1ccc(-c2ccccc2)cc1	n	x	n	56	x
C[C@H](CO)N1C[C@H](C)[C@@H](CN(C)S(=O)(=O)c2ccccc2)Oc2ccc(NC(=O)Nc3ccc(C(F)(F)F)cc3)cc2CC1=O	n	n	n	64.6	x
O=C(NC1CCCCC1)C(c1ccnc2ccccc12)N1CCc2ccccc2C1 (stereo not drawn)	76.2	n	x	n	x
O=C(Nc1ccccc1)C1CCN(S(=O)(=O)c2ccc3c(c2)OCCO3)CC1	36	n	n	n	n
Cc1ccc([C@H]2N[C@]3(CCCN(Cc4ccco4)C3=O)[C@H]3C(=O)N(C)C(=O)[C@@H]23)cc1	n	n	n	60	n
